Results: article PMC4467241 (Clinical Pharmacology in Drug Development, 2014)
Like-named read-outs stand apart in the source and are kept apart here. Marks after values point to notes of the source that are not given here.

Tests used:
[1] = type: in vivo, human
Outline: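 Heparinised plasma was taken predose and at 0.5–48 h, spun within 30 min and stored at −70 °C. Parent and metabolite were measured by SPE LC–MS/MS; noncompartmental AUC, with ANOVA on log values giving geometric-mean ratio and 90% CI.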

[2] = Steady-state plasma pharmacokinetics of apremilast alone; type: in vivo, human; conditions: for CLss/F / Cmin: steady-state
Outline: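 Test compound was given at 30 mg Q12h for 12 doses, with a single co-drug dose added on Day 8. Citrated plasma was sampled predose and at 0.5–12 h after the morning dose on Days 7 and 8, then assayed by liquid-liquid extraction LC–MS/MS. Noncompartmental AUC0–τ and Cmax were derived, with ANOVA on log values (treatment fixed, subject random), geometric-mean ratio with 90% CI, and Hodges–Lehmann tmax.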

P-glycoprotein (P-gp) [3] = conditions: read-out: IC50 (P-gp inhibition); in vitro, weak inhibitor; cited from earlier work
P-glycoprotein (P-gp) [4] = conditions: in vitro; cited from earlier work
[5] = tested on: breast cancer resistance protein (BCRP); conditions: stated in introduction, no reference given; cited from earlier work
[6] = tested on: organic anion transporter (OAT)1; conditions: stated in introduction, no reference given; cited from earlier work
OAT3 [7] = conditions: stated in introduction, no reference given; cited from earlier work
[8] = tested on: organic cation transporter (OCT)2; conditions: stated in introduction, no reference given; cited from earlier work
[9] = tested on: organic anion transporting polypeptide (OATP)1B1; conditions: stated in introduction, no reference given; cited from earlier work
OATP1B3 [10] = conditions: stated in introduction, no reference given; cited from earlier work
OAT3 [11] = conditions: stated in introduction, no reference given; cited from earlier work; remark: listed apart in the source
BCRP = conditions: in vitro, no reference printed, cited from earlier work
[12] = tested on: multidrug resistance protein (MRP)1; conditions: stated in introduction, no reference given; cited from earlier work
MRP2 = conditions: in vitro, no reference printed, cited from earlier work
MRP4 = conditions: stated in introduction, no reference given; cited from earlier work
OATP1B3 [13] = conditions: stated in introduction, no reference given; cited from earlier work; remark: listed apart in the source
OCT2 = conditions: stated in introduction, no reference given; cited from earlier work
OAT1 = conditions: read-out: IC50 (OAT1 inhibition); weak inhibitor; no reference given; cited from earlier work
OATP1B1 = conditions: read-out: IC50 (OATP1B1 inhibition); weak inhibitor; no reference given; cited from earlier work
MRP3 = conditions: read-out: IC50 (MRP3 inhibition); weak inhibitor; no reference given; cited from earlier work
[14] = cited from earlier work
[15] = no reference given, cited from earlier work; for Apparent clearance: prior studies
[16] = healthy subjects, Apremilast 30 mg BID; cited from earlier work
[17] = 7-OH MTX in plasma after MTX 10 mg oral + Apremilast 30 mg Q12H (Day 8), N = 1
[18] = 7-OH MTX in plasma after MTX 10 mg oral alone (Day 1), N = 1
[19] = 7-OH MTX in plasma after MTX 12.5 mg oral + Apremilast 30 mg Q12H (Day 8), N = 1
[20] = 7-OH MTX in plasma after MTX 12.5 mg oral alone (Day 1), N = 1
[21] = 7-OH MTX in plasma after MTX 17.5 mg oral + Apremilast 30 mg Q12H (Day 8), N = 1
[22] = 7-OH MTX in plasma after MTX 17.5 mg oral alone (Day 1), N = 1
[23] = 7-OH MTX in plasma, ANOVA, N = 15
[24] = 7-OH MTX in plasma, all dose groups, N = 15, acceptance range 80–125%
[25] = Apremilast 30 mg Q12H alone (Day 7), plasma, N = 15, arithmetic mean (SD)
[26] = both, human, plasma, oral, 30 mg

## CN(Cc1nc2c(N)nc(N)nc2[nH]c1=O)c1ccc(C(=O)N[C@@H](CCC(=O)O)C(=O)O)cc1 [7-OH MTX, 7-hydroxy methotrexate]
[1]; [17]
  AUC0–t: 620 ng·h/mL
  AUC0–∞: 650 ng·h/mL
  Cmax: 32.9 ng/mL
  t1/2: 10.9 h
  tmax: 6.00 h
[1]; [18]
  AUC0–t: 430 ng·h/mL
  AUC0–∞: 460 ng·h/mL
  Cmax: 21.0 ng/mL
  t1/2: 11.9 h
  tmax: 5.98 h
[1]; [19]
  AUC0–t: 1,670 hr ng/mL
  AUC0–∞: 1,820 hr ng/mL
  Cmax: 72.8 ng/mL
  t1/2: 12.0 h
  tmax: 6.00 h
[1]; [20]
  AUC0–t: 1,220 hr ng/mL
  AUC0–∞: 1,370 hr ng/mL
  Cmax: 52.8 ng/mL
  t1/2: 14.2 h
  tmax: 6.00 h
[1]; 7-OH MTX in plasma after MTX 15 mg oral alone (Day 1), N = 6, median (range)
  tmax: 7.52 (6.00–12.00) hr
[1]; [21]
  AUC0–t: 1,170 hr ng/mL
  AUC0–∞: 1,290 hr ng/mL
  Cmax: 48.9 ng/mL
  t1/2: 12.2 h
  tmax: 9.00 h
[1]; [22]
  AUC0–t: 1,170 hr ng/mL
  AUC0–∞: 1,300 hr ng/mL
  Cmax: 45.4 ng/mL
  t1/2: 13.0 h
  tmax: 6.00 h
[1]; 7-OH MTX in plasma after MTX 20 mg oral alone (Day 1), N = 6, median (range)
  tmax: 7.54 (5.95–9.00) hr
[1]; [23]
  Intra-subject CV% of AUC0–t: 19.89%
  Intra-subject CV% of AUC0–∞: 19.34%
  Intra-subject CV% of Cmax: 17.84%
[1]; 7-OH MTX in plasma, all dose groups, N = 15, Hodges–Lehmann
  tmax median difference (“MTX + Apremilast” − “MTX”): 0.005 ^c hr
[1]; [24]
  AUC0–t ratio of geometric means (“methotrexate + apremilast”/“methotrexate”): 98.59
  AUC0–∞ ratio of geometric means (“methotrexate + apremilast”/“methotrexate”): 98.24
  Cmax ratio of geometric means (“methotrexate + apremilast”/“methotrexate”): 104.01
[1]; 7-hydroxy methotrexate, methotrexate with versus without apremilast
  90% CI for Cmax, AUC0–t and AUC0–∞ versus FDA acceptance range of 80–125%: within the acceptance range for equivalency

## CCOc1cc([C@@H](CS(C)(=O)=O)N2C(=O)c3cccc(NC(C)=O)c3C2=O)ccc1OC [APR, apremilast]
[2]; Apremilast 30 mg Q12H + MTX (Day 8), plasma, N = 13, arithmetic mean, excludes data with R^2 < 0.9
  CLss/F: 156 ^b (86.3) mL/min
[2]; Apremilast 30 mg Q12H + MTX (Day 8), plasma, N = 15, arithmetic mean (SD)
  Cmin: 242 (153) ng/mL
[2]; [25]
  CLss/F: 153 (78.6) mL/min
  Cmin: 248 (153) ng/mL
[2]; apremilast in plasma, 30 mg Q12H, N = 15, Hodges–Lehmann
  tmax median difference (“APR + MTX” − “APR”): 0 ^c hr
[2]; apremilast in plasma, 30 mg Q12H, N = 15, acceptance range 80–125%
  Cmax ratio of geometric means (“methotrexate + apremilast”/“apremilast”): 95.00
[2]; apremilast in plasma, 30 mg Q12H, acceptance range 80–125%
  AUC0–τ ratio of geometric means (“methotrexate + apremilast”/“apremilast”): 99.30
[2]; apremilast in plasma, ANOVA
  Intra-subject CV% of AUC0–τ: 9.66%
[2]; apremilast in plasma, ANOVA, N = 15
  Intra-subject CV% of Cmax: 12.07%
[2]; apremilast with versus without methotrexate
  90% CI for Cmax and AUCtau versus FDA acceptance range of 80–125%: within the acceptance range for equivalency
[2]; [26]
  AUC: 4110 ng·h/mL
  Cmax: 584 ng/mL
  tmax: 2 h
P-glycoprotein (P-gp) [3]
  IC50: > 50 µM
P-glycoprotein (P-gp) [4]
  Substrate of P-gp: substrate
[5]
  Substrate of BCRP: not a substrate
[6]
  Substrate of OAT1: not a substrate
OAT3 [7]
  Substrate of OAT3: not a substrate
[8]
  Substrate of OCT2: not a substrate
[9]
  Substrate of OATP1B1: not a substrate
OATP1B3 [10]
  Substrate of OATP1B3: not a substrate
OAT3 [11]
  Inhibition of OAT3: does not inhibit
BCRP; listed as Apremilast
  Inhibition of BCRP: does not inhibit
BCRP; listed as apremilast
  Inhibition of BCRP: not an inhibitor
[12]
  Inhibition of MRP1: does not inhibit
MRP2; listed as Apremilast
  Inhibition of MRP2: does not inhibit
MRP2; listed as apremilast
  Inhibition of MRP2: not an inhibitor
MRP4
  Inhibition of MRP4: does not inhibit
OATP1B3 [13]
  Inhibition of OATP1B3: does not inhibit
OCT2
  Inhibition of OCT2: does not inhibit
OAT1
  IC50: > 10 µM
OATP1B1
  IC50: > 10 µM
MRP3
  IC50: > 10 µM
[14]; in humans
  Oral bioavailability: ~73%
[14]; orally administered
  Excreted unchanged in urine: less than 3%
[15]; healthy volunteer studies, Apremilast administered BID
  Time by which steady-state is achieved: ≤ 36 h
[15]; in healthy subjects
  Apparent clearance: ~10 L/h
[15]; in patients
  Apparent clearance: 8.7 L/h

## CCOc1cc(C(CS(C)(=O)=O)N2C(=O)c3cccc(NC(C)=O)c3C2=O)ccc1OC1OC(C(=O)O)C(O)C(O)C1O (centres unmarked) [M12]
[16]
  AUC relative to Apremilast: approximately 1.7 fold
  Cmax relative to Apremilast: ~1.25 fold
